Measurements: article PMC4832308 (Cancer, 2015)

Tested on: patients with advanced solid tumors or multiple myeloma
Experiment: phase 1 dose escalation: safety, tolerability, DLT, MTD
Assay type: in vivo, human
Procedure, shortened: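 Modified accelerated titration from 7.5 mg, oral daily in 28-day cycles. Single-patient cohorts used 100% increments until the first drug-related grade ≥2 toxicity, then 6-patient cohorts used ~50% steps. A dose with ≥2 DLTs was nontolerated. MTD was the last lower dose with 0–1 of 6 DLTs in cycle 1. Adverse events were graded by NCI CTCAE version 4.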

## CO[C@H]1CC[C@H](N2C(=O)CNc3ncc(-c4ccc(C(C)(C)O)nc4)nc32)CC1 [CC‐223]
45 mg, Any Grade
  Dyspnea (treatment‐related AE): 1 (11) n (%)
  Fatigue (treatment‐related AE): 5 (56) n (%)
  Hyperglycemia (treatment‐related AE): 4 (44) n (%)
  Increased glycosylated hemoglobin (treatment‐related AE): 2 (22) n (%)
  Mucositis (treatment‐related AE): 3 (33) n (%)
  Nausea (treatment‐related AE): 6 (67) n (%)
  Pruritus (treatment‐related AE): 2 (22) n (%)
  Rash (treatment‐related AE): 2 (22) n (%)
  Rash pruritic (treatment‐related AE): 0 n (%)
  Thrombocytopenia (treatment‐related AE): 2 (22) n (%)
  Vomiting (treatment‐related AE): 2 (22) n (%)
45 mg, Grade ≥3
  Arthralgia (treatment‐related AE): 0 n (%)
  Asthenia (treatment‐related AE): 0 n (%)
  Decreased appetite (treatment‐related AE): 0 n (%)
  Diarrhea (treatment‐related AE): 0 n (%)
  Dry mouth (treatment‐related AE): 0 n (%)
  Dysgeusia (treatment‐related AE): 0 n (%)
  Dyspnea (treatment‐related AE): 0 n (%)
  Fatigue (treatment‐related AE): 1 (11) n (%)
  Hyperglycemia (treatment‐related AE): 1 (11) n (%)
  Increased glycosylated hemoglobin (treatment‐related AE): 0 n (%)
  Mucositis (treatment‐related AE): 0 n (%)
  Nausea (treatment‐related AE): 0 n (%)
  Pruritus (treatment‐related AE): 0 n (%)
  Rash (treatment‐related AE): 1 (11) n (%)
  Rash pruritic (treatment‐related AE): 0 n (%)
  Thrombocytopenia (treatment‐related AE): 0 n (%)
  Vomiting (treatment‐related AE): 0 n (%)
60 mg
  Dose interruptions: 7
  Dose reductions: 5
60 mg, Any Grade
  Arthralgia (treatment‐related AE): 2 (29) n (%)
  Asthenia (treatment‐related AE): 3 (43) n (%)
  Decreased appetite (treatment‐related AE): 2 (29) n (%)
  Diarrhea (treatment‐related AE): 5 (71) n (%)
  Dry mouth (treatment‐related AE): 0 n (%)
  Dysgeusia (treatment‐related AE): 1 (14) n (%)
  Dyspnea (treatment‐related AE): 1 (14) n (%)
  Fatigue (treatment‐related AE): 7 (100) n (%)
  Hyperglycemia (treatment‐related AE): 4 (57) n (%)
  Increased glycosylated hemoglobin (treatment‐related AE): 2 (29) n (%)
  Mucositis (treatment‐related AE): 5 (71) n (%)
  Nausea (treatment‐related AE): 3 (43) n (%)
  Pruritus (treatment‐related AE): 0 n (%)
  Rash (treatment‐related AE): 3 (43) n (%)
  Rash pruritic (treatment‐related AE): 2 (29) n (%)
  Thrombocytopenia (treatment‐related AE): 0 n (%)
  Vomiting (treatment‐related AE): 5 (71) n (%)
60 mg, Grade ≥3
  Arthralgia (treatment‐related AE): 1 (14) n (%)
  Asthenia (treatment‐related AE): 0 n (%)
  Decreased appetite (treatment‐related AE): 0 n (%)
  Diarrhea (treatment‐related AE): 1 (14) n (%)
  Dry mouth (treatment‐related AE): 0 n (%)
  Dysgeusia (treatment‐related AE): 0 n (%)
  Dyspnea (treatment‐related AE): 0 n (%)
  Fatigue (treatment‐related AE): 1 (14) n (%)
  Hyperglycemia (treatment‐related AE): 2 (29) n (%)
  Increased glycosylated hemoglobin (treatment‐related AE): 0 n (%)
  Mucositis (treatment‐related AE): 2 (29) n (%)
  Nausea (treatment‐related AE): 0 n (%)
  Pruritus (treatment‐related AE): 0 n (%)
  Rash (treatment‐related AE): 1 (14) n (%)
  Rash pruritic (treatment‐related AE): 2 (29) n (%)
  Thrombocytopenia (treatment‐related AE): 0 n (%)
  Vomiting (treatment‐related AE): 0 n (%)
Overall (N = 28), Any Grade
  Arthralgia (treatment‐related AE): 4 (14) n (%)
  Asthenia (treatment‐related AE): 7 (25) n (%)
  Decreased appetite (treatment‐related AE): 9 (32) n (%)
  Diarrhea (treatment‐related AE): 13 (46) n (%)
  Dry mouth (treatment‐related AE): 3 (11) n (%)
  Dysgeusia (treatment‐related AE): 5 (18) n (%)
  Dyspnea (treatment‐related AE): 3 (11) n (%)
  Fatigue (treatment‐related AE): 18 (64) n (%)
  Hyperglycemia (treatment‐related AE): 12 (43) n (%)
  Increased glycosylated hemoglobin (treatment‐related AE): 4 (14) n (%)
  Mucositis (treatment‐related AE): 11 (39) n (%)
  Nausea (treatment‐related AE): 14 (50) n (%)
  Pruritus (treatment‐related AE): 4 (14) n (%)
  Rash (treatment‐related AE): 7 (25) n (%)
  Rash pruritic (treatment‐related AE): 3 (11) n (%)
  Thrombocytopenia (treatment‐related AE): 3 (11) n (%)
  Vomiting (treatment‐related AE): 9 (32) n (%)
Overall (N = 28), Grade ≥3
  Arthralgia (treatment‐related AE): 1 (4) n (%)
  Asthenia (treatment‐related AE): 0 n (%)
  Decreased appetite (treatment‐related AE): 0 n (%)
  Diarrhea (treatment‐related AE): 1 (4) n (%)
  Dry mouth (treatment‐related AE): 0 n (%)
  Dysgeusia (treatment‐related AE): 0 n (%)
  Dyspnea (treatment‐related AE): 0 n (%)
  Fatigue (treatment‐related AE): 2 (7) n (%)
  Hyperglycemia (treatment‐related AE): 5 (18) n (%)
  Increased glycosylated hemoglobin (treatment‐related AE): 0 n (%)
  Mucositis (treatment‐related AE): 2 (7) n (%)
  Nausea (treatment‐related AE): 0 n (%)
  Pruritus (treatment‐related AE): 0 n (%)
  Rash (treatment‐related AE): 2 (7) n (%)
  Rash pruritic (treatment‐related AE): 2 (7) n (%)
  Thrombocytopenia (treatment‐related AE): 0 n (%)
  Vomiting (treatment‐related AE): 0 n (%)
Total
  Dose interruptions: 22
All patients, any grade
  treatment‐related AE: asthenia: 25%
  treatment‐related AE: decreased appetite: 32%
  treatment‐related AE: fatigue: 64%
  treatment‐related AE: nausea: 50%
  treatment‐related AE: rash: 25%
  treatment‐related AE: vomiting: 32%
All patients, grade ≥3
  treatment‐related AE: hyperglycemia: 18%
At the MTD (45 mg/d)
  patients requiring dose interruptions: 55.6%
  patients requiring dose reductions: 11.1%
Grade ≥3, 30‐mg/d cohort
  treatment‐related hyperglycemia, number of patients: 2 n
Grade ≥3, 45‐mg/d cohort
  treatment‐related hyperglycemia, number of patients: 1 n
Grade ≥3, 60‐mg/d cohort
  treatment‐related hyperglycemia, number of patients: 2 n
Oral daily dosing, 28‐day cycles
  maximum tolerated dosage (MTD): 45 mg/day
overall
  median time to dose reduction: 25 days
Patients receiving doses ≥30 mg/d
  increases in glucose, insulin, and C‐peptide levels: dose‐dependent
Treatment cycle 1, all cohorts
  patients with dose‐limiting toxicities: Four
